{"source": "paper PMC6767012", "about": "(Clinical Pharmacology in Drug Development, 2018)", "key": {"[1]": {"settings": "single oral 180-mg dose, healthy subjects; cited from earlier work"}, "[2]": {"test": "Food effect study: safety and tolerability", "type": "in vivo, human", "settings": "for Incidence of treatment-emergent adverse events (TEAEs): single oral 180 mg, healthy subjects", "method_in_brief": "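Phase 1, single-centre, randomised, open-label, 2-period, 2-sequence crossover in healthy nonsmoking adults aged 18–55, BMI 18–30 kg/m2, at least 50 kg. Single morning oral dose (2 × 90-mg tablets) with about 240 mL water, after an overnight fast of at least 10 h, or with a standardised high-fat meal 30 ± 5 min before dosing. Washout at least 16 days. Adverse events were tracked until 7 days after the last dose, alongside vital signs, haematology, chemistry, urinalysis, physical exams and 12-lead ECG.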"}, "[3]": {"tested_on": "ALK resistance mutations", "settings": "nonclinical studies; cited from earlier work"}, "[4]": {"tested_on": "CYP2C8 and CYP3A4", "settings": "human liver microsomes and hepatocytes; cited from earlier work"}, "[5]": {"type": "in vivo, human", "settings": "single oral 180 mg; for Effect of high-fat meal on total exposure (AUC): fed vs fasted; for Reduction of Cmax under fed versus fasted conditions: high-fat meal; for half-life: t1/2 (terminal elimination half-life)"}, "[6]": {"settings": "cited from earlier work"}, "[7]": {"tested_on": "ALK+ NSCLC", "settings": "180 mg orally once daily with 7-day lead-in at 90 mg; crizotinib-refractory ALK+ NSCLC; cited from earlier work"}, "[8]": {"settings": "healthy subjects; cited from earlier work"}, "[9]": {"settings": "patients with advanced ALK+ NSCLC; cited from earlier work"}, "[10]": {"settings": "cited from earlier work", "remark": "listed apart in the source"}}, "note": "Like-named read-outs stand apart in the source and are kept apart here.", "data": [{"molecule": "COc1cc(N2CCC(N3CCN(C)CC3)CC2)ccc1Nc1ncc(Cl)c(Nc2ccccc2P(C)(C)=O)n1", "note": "[Brigatinib]", "values": [{"measurement": "Administered dose excreted in the feces", "setting": "[1]", "value": 65, "unit": "%"}, {"measurement": "Administered dose excreted in the urine", "setting": "[1]", "value": 25, "unit": "%"}, {"measurement": "Subjects with cough", "setting": "[2]; fasted", "value": 24, "unit": "%"}, {"measurement": "Subjects with headache", "setting": "[2]; fasted", "value": 14, "unit": "%"}, {"measurement": "Subjects with nausea", "setting": "[2]; fasted", "value": 14, "unit": "%"}, {"measurement": "Subjects with somnolence", "setting": "[2]; fasted", "value": 14, "unit": "%"}, {"measurement": "Abnormalities in laboratory findings, vital signs, ECGs, or physical examination", "setting": "[2]; fasted and fed", "value": "no clinically significant abnormalities"}, {"measurement": "Deaths or serious TEAEs", "setting": "[2]; fasted and fed", "value": "No deaths or serious TEAEs"}, {"measurement": "Intensity of TEAEs", "setting": "[2]; fasted and fed", "value": "mild"}, {"measurement": "Incidence of treatment-emergent adverse events (TEAEs)", "setting": "[2]; fasted", "value": 48, "unit": "%"}, {"measurement": "Subjects with headache", "setting": "[2]; fed", "value": 4, "unit": "%"}, {"measurement": "Subjects with nausea", "setting": "[2]; fed", "value": 4, "unit": "%"}, {"measurement": "Subjects with somnolence", "setting": "[2]; fed", "value": 4, "unit": "%"}, {"measurement": "Incidence of treatment-emergent adverse events (TEAEs)", "setting": "[2]; fed (high-fat meal)", "value": 46, "unit": "%"}, {"measurement": "Activity against all ALK resistance mutations tested", "setting": "[3]", "value": "potent activity"}, {"measurement": "Metabolizing enzymes", "setting": "[4]", "value": "cytochrome P450 (CYP)2C8 and CYP3A4"}, {"measurement": "Effect of high-fat meal on total exposure (AUC)", "setting": "[5]", "value": "no effect"}, {"measurement": "Effect of high-fat meal on total exposure (AUC)", "setting": "[5]; listed as brigatinib", "value": "similar"}, {"measurement": "Reduction of Cmax under fed versus fasted conditions", "setting": "[5]", "value": 13, "unit": "%"}, {"measurement": "Reduction of Cmax under fed versus fasted conditions", "setting": "[5]; listed as brigatinib", "value": "approximately 13%"}, {"measurement": "Cmax", "setting": "[5]; human, plasma, po, 180 mg, Geometric mean (% CV), fasted, N = 21", "value": 701, "unit": "ng/mL"}, {"measurement": "Cmax", "setting": "[5]; human, plasma, po, 180 mg, Geometric mean (% CV), fed (high-fat meal), N = 24", "value": 605, "unit": "ng/mL"}, {"measurement": "Cmax", "setting": "[5]; human, plasma, po, 180 mg, Mean (SD), fed (high-fat meal), healthy subjects, N = 24", "value": 622, "unit": "ng/mL"}, {"measurement": "Tmax", "setting": "[5]; human, plasma, po, 180 mg, Tmax, Median (minimum-maximum), fed (high-fat meal), N = 24", "value": 5, "unit": "h"}, {"measurement": "half-life", "setting": "[5]; human, plasma, po, 180 mg, Mean (SD), fasted, N = 21", "value": 31, "unit": "h"}, {"measurement": "half-life", "setting": "[5]; human, plasma, po, 180 mg, Mean (SD), fed (high-fat meal), N = 24", "value": 31.1, "unit": "h"}, {"measurement": "Steady-state systemic exposure versus dose", "setting": "[6]; 60 mg to 240 mg once daily", "value": "dose proportional"}, {"measurement": "Geometric mean apparent oral clearance at steady-state", "setting": "[6]; 180 mg orally once daily", "value": 10.6, "unit": "L/h"}, {"measurement": "Mean plasma elimination half-life", "setting": "[6]; 180 mg orally once daily", "value": 25, "unit": "h"}, {"measurement": "Confirmed objective response rate", "setting": "[7]", "value": 56, "unit": "%"}, {"measurement": "Median progression-free survival", "setting": "[7]", "value": 16.7, "unit": "months"}]}, {"molecule": "C[C@@H](Oc1cc(-c2cnn(C3CCNCC3)c2)cnc1N)c1c(Cl)ccc(F)c1Cl", "note": "[Crizotinib]", "values": [{"measurement": "Decrease of exposure (both Cmax and AUC) following a high-fat meal", "setting": "[8]", "value": 14, "unit": "%"}]}, {"molecule": "Cc1cc(Nc2ncc(Cl)c(Nc3ccccc3S(=O)(=O)C(C)C)n2)c(OC(C)C)cc1C1CCNCC1", "note": "[ceritinib]", "values": [{"measurement": "Cmax and AUC0–24 of 450 mg taken with food versus 750 mg fasted", "setting": "[9]", "value": "comparable"}, {"measurement": "Incidence of gastrointestinal toxicities, 450 mg with food versus 750 mg fasted", "setting": "[9]", "value": "lower incidence"}, {"measurement": "Effect of food on exposure", "setting": "[10]", "value": "increases exposure"}]}]}
